# DNMT1 inh = human DNMT1 methyltransferase inhibitors, primary screen, biochemical, molecular beacon, fluorescence, HinP1I cleavage, uHTS; inhibition (reported as % activation of signal), % at 10 µM; AID 588458, 2011; 360,000 tested, 0.83% active; in the data active means inhibition above about 50%
# LMPTP inh = LMPTP phosphatase inhibitors, primary screen, biochemical, fluorescence intensity, uHTS; inhibition, % at 20 µM; 360,000 tested, 0.22% active; Low molecular weight phosphotyrosine protein phosphatase (Homo sapiens), P24666; recombinant LMPTP-A, OMFP fluorogenic substrate;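 active means compounds that cut the enzyme signal by at least half of the control window in the single-dose screen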
#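 Assay system: LMPTP-A phosphatase enzyme | Input: 0.625 nM enzyme | Also added: Fluorogenic phosphatase substrate OMFP at 400 µM final | Compound dosing: One test concentration per compound, 20 µM, with 3% DMSO overall | Schedule: 50 min enzyme reaction at room temperature, protected from light | Signal: Fluorescence intensity | Benchmarks: no-enzyme and uninhibited controls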
# SUMO1 PPI mod = modulators of SUMO1 protein-protein interactions, primary screen, biochemical, uHTS; AID 602429, 2012; inhibition, % at 20 µM; Small ubiquitin-related modifier 1 (Homo sapiens), P63165; 360,000 tested, 0.33% active; SUMO1 binding to a labelled peptide, TR-FRET, 1 h; in the data active means inhibition above about 37%
# STEP block = STEP phosphatase inhibitors, primary screen, biochemical, fluorescence intensity, uHTS. inhibition, % at 20 µM. AID 588621, 2011. recombinant STEP, OMFP fluorogenic substrate. 360,000 tested, 0.25% active;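 active means inhibition at 20 µM, scaled per plate between control wells, above about 37%, limit read from the data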
# Target sequence (P54829 whole entry, looked up): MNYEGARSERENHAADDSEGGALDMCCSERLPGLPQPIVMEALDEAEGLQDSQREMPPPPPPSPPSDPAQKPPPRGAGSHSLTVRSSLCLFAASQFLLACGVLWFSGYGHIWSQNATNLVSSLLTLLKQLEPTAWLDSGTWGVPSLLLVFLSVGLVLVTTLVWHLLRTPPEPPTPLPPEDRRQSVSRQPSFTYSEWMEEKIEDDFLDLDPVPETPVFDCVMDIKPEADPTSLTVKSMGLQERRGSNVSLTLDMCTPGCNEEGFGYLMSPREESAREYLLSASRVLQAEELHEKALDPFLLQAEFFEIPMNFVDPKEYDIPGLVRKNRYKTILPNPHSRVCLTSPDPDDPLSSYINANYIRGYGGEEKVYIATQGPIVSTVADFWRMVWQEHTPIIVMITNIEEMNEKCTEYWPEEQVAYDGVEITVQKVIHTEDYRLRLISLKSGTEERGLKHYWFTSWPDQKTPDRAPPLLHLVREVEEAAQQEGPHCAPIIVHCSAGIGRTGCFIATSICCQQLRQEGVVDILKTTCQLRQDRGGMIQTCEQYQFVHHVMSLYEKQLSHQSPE
#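 Also added – OMFP at 25 µM · Test system – STEP tyrosine phosphatase · Technique – FITC-channel fluorescence of OMFP product · Schedule – 20 min at room temperature, dark · Evaluation – control-normalized % inhibition with plate pattern correction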
# Scp1 inh = Scp-1 phosphatase inhibitors, primary screen, biochemical, colorimetric, uHTS; Carboxy-terminal domain RNA polymerase II polypeptide A small phosphatase 1 (Homo …; Recombinant Scp1, phosphopeptide, malachite green phosphate absorbance; inhibition, % at 20 µM; 340,000 tested, 0.88% active; AID 493091, 2011;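 active means inhibition above about 50% at 20 µM, limit read from the data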
#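 Test system: SCP-1 phosphatase catalytic domain, residues 76-261; measured by: colorimetric phosphate reagent with accelerator and stabiliser, absorbance at 630 nm; timing: enzyme reaction 45 min at room temperature, colour 5 min, stabilisation 30 min; also added: Phosphorylated 17-residue peptide substrate; compound dosing: one concentration, 20 µM, with 1.0% DMSO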
# DNMT1 confirm = DNMT1 methyltransferase inhibitor retest, confirmation, biochemical, molecular beacon, fluorescence, single concentration; shares compounds with DNMT1 inh; DNMT1 molecular beacon HinP1I cleavage; inhibition, % at 10 µM; 2,300 tested, 8% active; AID 602385, 2012;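 active means average inhibition of at least 30% in the single-concentration confirmation test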
# Beacon interf = shows spectral interference in the DNMT1 beacon assay. shares compounds with DNMT1 inh. DNMT1 molecular beacon spectral interference counterscreen, fluorescence 485/520. 2,300 tested, 1% active. activation (fluorescence interference), % at 10 µM;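 active means activation of at least 30% at 10 µM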;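 further: DNMT1 catalytic domain with a HinP1I cleavage step and a FAM/dabcyl DNA beacon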
# Hits are given with their value; . = inactive; / = no result given. This is a sample that favours compounds with a hit; in the whole collection about 1.8% have one here.
SMILES,DNMT1 inh,LMPTP inh,SUMO1 PPI mod,STEP block,Scp1 inh,DNMT1 confirm,Beacon interf
C[C@H](NC(=O)CC[C@H]1O[C@@H](n2ccc(=O)[nH]c2=O)[C@H](O)[C@@H]1O)C(=O)O,.,.,.,.,/,/,/
Cc1nc(NCc2ccc3c(c2)OCO3)c2nnn(Cc3ccccc3)c2n1,55,.,.,.,.,.,.
CCOC(=O)c1c(NC(=O)N/N=C/c2ccccc2OCC)sc(C(C)=O)c1C,56,.,.,.,.,.,.
O=C1NC(c2ccc(Cl)cc2Cl)Oc2ccccc21 (configuration not stated),.,.,.,.,.,/,/
Cn1cc(S(=O)(=O)N2CCCC2)cc1C(=O)NCc1ccccc1Cl,.,.,.,.,.,/,/
O=c1oc2c3c4c(cc2s1)CCCN4CCC3,85,67,.,.,.,.,.
O=c1ccn([C@@H]2O[C@H](CO)[C@@H](O)[C@H]2O)c(=O)[nH]1,81,.,.,.,.,.,.
Cc1ccc(NC(=O)CN2C(=O)S/C(=C\c3cc(C)n(-c4ccc(C(=O)O)cc4)c3C)C2=O)cc1,.,.,.,.,.,/,/
CCOC(=O)c1c(SCCN2CCCCC2)n(-c2ccccc2)c(=S)n(-c2ccccc2)c1=O,.,.,.,.,.,/,/
COCCn1c(SCC(=O)Nc2ccc(F)cc2)nc2ccccc2c1=O,83.0,.,.,.,.,.,.
Cc1cc(C(=O)NCc2ccco2)c2ccccc2n1,.,.,.,.,.,/,/
CCOC(=O)c1ccc(NC(=O)c2ccc[n+]([O-])c2)cc1,.,.,.,.,.,/,/
CN(C(=O)c1ccc(NC(=O)Cc2cccc(NC(=O)C3CCN(C(=O)C4CCCC4)CC3)c2)cc1)C1CC1,.,.,.,.,.,/,/
Cc1cccc2c(N=NC(=O)c3ccc(NS(=O)(=O)c4cccs4)cc3)c(O)[nH]c12,87,.,.,.,.,.,.
Cc1ccc(C(=O)OC(C)C(=O)NC2CCCCC2C)s1 (configuration not stated),83,.,.,.,.,.,.
O=C(/C=C/c1ccco1)c1cccc([N+](=O)[O-])c1,61.7,.,.,.,.,.,.
O=C(N/N=C/C=C/c1ccco1)c1cnccn1,.,.,.,.,.,/,/
COc1cccc2cc(-c3cc(=O)oc4cc(C)c(OCC(C)=O)cc34)oc12,63,.,.,.,.,.,.
Cn1ccsc1=NC(=O)c1ccc(S(C)(=O)=O)c([N+](=O)[O-])c1,.,.,.,.,.,/,/
CC(=O)c1ccc(N2CCN(C(=O)Cc3n[nH]c(=O)c4ccccc34)CC2)cc1,66,.,.,.,.,.,.
O=C(COC(=O)/C=C/c1cccc(C(F)(F)F)c1)NC(c1ccccc1)c1ccccc1,56,.,.,.,.,.,.
CC(C)(C)CN1CCNC[C@H]1Cc1ccc(O)cc1,75.8,.,.,.,.,.,.
O=C(O)C1CC2C3CC(C(=O)O)C(C3)C2C1 (configuration not stated),75,.,.,.,.,.,.
O=C(/C=C/c1ccc(Br)cc1)c1ccc(NC(=O)c2ccco2)cc1,87.7,.,.,.,.,.,.
COc1ccc(OC)c(S(=O)(=O)NC(=O)C2(C)CCN2C(=O)Cc2ccccc2Cl)c1 (configuration not stated),.,.,.,.,/,/,/
SMILES,DNMT1 inh,LMPTP inh,SUMO1 PPI mod,STEP block,Scp1 inh,DNMT1 confirm,Beacon interf
CCOC1=C2CN(S(=O)(=O)c3ccc(C)cc3)[C@@H](c3ccc(CC)cc3)C[C@H]2[C@H]2C(=O)N(c3ccccc3)C(=O)[C@H]2C1,.,.,.,.,/,/,/
Cc1ccccc1OCc1nnc(SCC(=O)Nc2ccc3nc(SCC(=O)Nc4ccccc4)sc3c2)n1C,56.0,.,.,.,.,.,.
CSc1nc(C)cc(OCCNS(=O)(=O)c2cc(C)ccc2C)n1,67.0,.,.,.,.,.,.
Cc1cccn2c(=O)c3cc(C(N)=S)c(=N)n(CCCOC(C)C)c3nc12,62,.,.,.,.,.,.
O=C1Nc2ccccc2C1(c1ccccc1)c1ccccc1,.,.,.,.,.,/,/
Cc1ccc(N=C2NC(=O)/C(=C\c3ccco3)S2)cc1,.,.,.,.,.,/,/
COc1c(O)cc2c(c1O)C1OC(CO)C(O)C(O)C1OC2=O (configuration not stated),.,.,.,.,.,/,/
CC(=O)c1ccc(-n2nnnc2SCC(=O)NC2CCCCC2)cc1,67.9,.,.,.,.,.,.
C[C@@H]1COC(=O)[C@H](Cc2ccc(F)cc2)C/C=C\C[C@@H](CC(=O)N[C@H](CO)Cc2ccccc2)C(=O)N1,.,.,.,.,.,/,/
COc1ccccc1CCNC(=O)c1cc(-c2ccncc2)nc2ccc(Br)cc12,50.2,.,.,.,.,.,.
CCCn1nc(C(=O)Nc2ccc(-n3cnnn3)cc2)c2ccccc2c1=O,.,.,.,.,.,/,/
O=C(Nc1ccc(Br)cn1)c1cccc(-c2cc3ccccc3oc2=O)c1,64.2,.,.,.,.,.,.
Cc1ccc(C(=O)C2=C(O)C(=O)N(Cc3ccco3)C2c2cccc(Br)c2)o1 (configuration not stated),.,.,.,.,.,/,/
CCCCn1nnnc1C(c1cc2ccccc2o1)N1CCN(c2ccccc2F)CC1 (configuration not stated),/,.,.,/,/,/,/
O=C1/C(=C/c2ccco2)Cc2ccccc21,58.6,.,.,.,.,.,.
Cc1ccccc1C(=O)Nc1ccc(N2CCCC2)cc1,.,.,.,.,.,/,/
Oc1ccc(Br)cc1/C=N/n1c(-c2ccccc2)n[nH]c1=S,82,.,.,.,.,.,.
O=C(Nc1ccc2oc(-c3cccc4ccccc34)nc2c1)c1ncn[nH]1,66.5,.,.,.,.,.,.
Cc1cc(NC(=O)c2cncc(Br)c2)ccc1NC(=O)c1cc2ccccc2o1,75,.,.,.,.,.,.
O=C(O)c1cc([N+](=O)[O-])ccc1N1CCCCC1,.,.,.,.,.,/,/
CCOC1=C2[C@H](c3ccccc3)N(S(=O)(=O)c3ccc(C)cc3)C(C(C)(C)C)[C@H]2n2c(=O)n(-c3ccccc3)c(=O)n2C1 (some centres not stated),.,.,.,.,/,/,/
C[C@@H](C(=O)Nc1nccs1)N1C(=O)C2CC=CCC2C1=O (some centres not stated),60.1,.,.,.,.,.,.
CN(C)C(CNC(=O)C1CCN(S(=O)(=O)c2ccccc2)CC1)c1ccccc1 (configuration not stated),87.9,.,.,.,.,.,.

# Source: PubChem BioAssay (Sanford-Burnham Center for Chemical Genomics)
